ChEMBL document CHEMBL1140904, “Synthesis and analysis of novel glycerolipids for the treatment of metabolic syndrome” (J Med Chem, 2009)
Activity calls are given as the source filed them. The rule behind the calls is not given here.

Columns and labels:
[1] = test system: Rattus norvegicus; test: Effect on fatty acid composition in Wistar rat assessed as change in liver LCPUFA, n-6 level at dose equivalent to 85 umol of tetradecylthioacetic acid, po after 6 days; assay type: functional
Outline: (§1)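 Male Wistar rats were gavaged once daily for 6 days with compound in 0.5% CMC at 85 or 250 µmol TTA-equivalent per animal. Controls received palmitic acid. Liver was homogenized in 0.25 M sucrose/10 mM HEPES pH 7.4/1 mM EDTA at 0-4 °C. Lipids were extracted with chloroform:methanol 2:1 and spiked with 21:0 internal standard. Fatty acids were BF3-methanol transesterified and quantified as wt%. Values are mean ± SD, n=5.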

[2] = test system: Rattus norvegicus; test: Effect on fatty acid composition in Wistar rat assessed as change in liver LCPUFA, n-6 level at dose equivalent to 250 umol of tetradecylthioacetic acid, po after 6 days; assay type: functional; outline: as §1
[3] = test system: Rattus norvegicus; test: Plasma concentration in Wistar rat assessed as tetradecylthioacetic acid at dose equivalent to 85 umol of tetradecylthioacetic acid, po after 6 days; assay type: ADME, organism-based; details: in vivo, 144 h
[4] = test system: Rattus norvegicus; test: Effect on fatty acid composition in Wistar rat assessed as change in liver LCn-6/18:2 level at dose equivalent to 250 umol of tetradecylthioacetic acid, po after 6 days; assay type: functional; outline: as §1
[5] = test system: Rattus norvegicus; test: Induction of PPAR-alpha-regulated mitochondrial HMG-CoA synthase activity in Wistar rat at dose equivalent to 250 umol of tetradecylthioacetic acid, po after 6 days relative to control; assay type: functional
Outline: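 Wistar rats were gavaged daily for 6 days at 85 or 250 µmol TTA-equivalent in 0.5% CMC, with palmitic acid controls. HMG-CoA synthase activity was assayed in the liver postnuclear fraction by the Clinkenbeard method. Mean ± SD, 5 rats/group.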

[6] = test system: Rattus norvegicus; test: Effect on fatty acid composition in Wistar rat assessed as change in plasma saturated fatty acid level at dose equivalent to 85 umol of tetradecylthioacetic acid, po after 6 days; assay type: functional
[7] = test system: Rattus norvegicus; test: Decrease in plasma triacylglycerol level in po dosed Wistar rat after 6 days; assay type: functional, organism-based
Outline: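 Male Wistar rats (170-210 g), housed in pairs with chow and water, were gavaged once daily for 6 days with test lipid in 0.5% (w/v) carboxymethylcellulose at 85 or 250 µmol TTA-equivalent per animal. Controls received palmitic acid in CMC. Plasma triacylglycerol and cholesterol were measured with an enzymatic kit, and liver levels were also determined. Values are mean ± SD, n=5 rats.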

[8] = test system: Liver; test: Drug concentration in Wistar rat liver assessed as tetradecylthioacetic acid at dose equivalent to 85 umol of tetradecylthioacetic acid, po after 6 days; assay type: ADME, organism-based; details: in vivo, 144 h; outline: as §1
[9] = test system: Rattus norvegicus; test: Effect on fatty acid composition in Wistar rat assessed as change in plasma PUFA level at dose equivalent to 85 umol of tetradecylthioacetic acid, po after 6 days; assay type: functional
[10] = test system: Rattus norvegicus; test: Induction of PPAR-alpha-regulated CPT2 activity in po dosed Wistar rat after 6 days relative to control; assay type: functional
Outline: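 Wistar rats were dosed orally for 6 days (85 or 250 µmol TTA-equivalent in 0.5% CMC; palmitic acid controls). CPT-II activity was measured in the liver mitochondrial fraction, prepared from sucrose/HEPES pH 7.4/EDTA homogenate at 0-4 °C. Means ± SD from 5 rats per group.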

[11] = test system: Rattus norvegicus; test: Increase in [1-14C]palmitoyl-CoA oxidation in Wistar rat liver homogenate at 250 uM, po after 6 days; assay type: functional, organism-based
Outline: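 Rats were dosed by gastric intubation for 6 days with 85 or 250 µmol TTA-equivalent in 0.5% CMC, with palmitic acid controls. Liver was homogenized in 0.25 M sucrose, 10 mM HEPES pH 7.4, 1 mM EDTA at 0-4 °C. Palmitoyl-CoA oxidation was read as acid-soluble products from [1-14C]-palmitoyl-CoA in the postnuclear fraction. Mean ± SD, n=5.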

[12] = test system: Rattus norvegicus; test: Effect on fatty acid composition in Wistar rat assessed as change in liver LCn-6/18:2 level at dose equivalent to 85 umol of tetradecylthioacetic acid, po after 6 days; assay type: functional; outline: as §1

Drug uptake [3]: 0.9%
Drug uptake [8]: 1.28%
Drug uptake ([8]; in the assay text read “equivalent to 250 umol” for “equivalent to 85 umol”): 3.34%
SMILES: CCCCCCCCCCCCCCSCC(=O)OC[C@H](COP(=O)([O-])OCC[N+](C)(C)C)OC(=O)CSCCCCCCCCCCCCCC [PHOSPHATIDYLCHOLINE]
Activity [1]: 26.13%
Activity [2]: 30.3%
Activity [4]: 3.49%
fold change (FC) [5]: 4
Activity [6]: 35.65%
Activity [7]: Dose-dependent effect
Activity [9]: 2.42%
fold change (FC) [10]: 3
Activity [11]: inactive
Activity [12]: 2.19%
